Screening data as filed in PubChem.
Pf Dd2 inh: P. falciparum Dd2 growth inhibitors, primary screen, SYBR Green fluorescence, single dose replicates; 72 h; stronger effect = lower value; activity change, % at 10 µM; 94,000 tested, 2.3% active; AID 1159554, 2015; in the data active means activity change below about -80%; inconclusive means no clear call, values can overlap the other calls
T cruzi growth-1: T. cruzi intracellular proliferation inhibitors, primary screen, cell-based, beta-gal Tulahuen parasites, NIH3T3 host, luminescence. 77,000 tested, 5.9% active. T. cruzi beta-gal in NIH3T3, GalScreen luminescence, 90 h. inhibition, % at 8.34 µM;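 active means mean inhibition above about 93%, with at least 55% of replicates each passing it, limit read from the data, passing the limit was not always enough; inconclusive means only one of those two conditions holds; inactive means neither condition holds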
IDH1 R132H inh: inhibitors of IDH1 R132H reductase, primary screen, biochemical, plate reader, single point; Isocitrate dehydrogenase [NADP] cytoplasmic (Homo sapiens), O75874; diaphorase/resazurin fluorescence, 60 min; inhibition, % at 10 µM; 70,000 tested, 0.18% active; AID 624101, 2012; in the data active means inhibition above about 34%; inconclusive means no clear call, values can overlap the other calls; inactive means below about 11%;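 further: 0% = DMSO and 100% = no enzyme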
Target sequence (O75874 whole entry R132H): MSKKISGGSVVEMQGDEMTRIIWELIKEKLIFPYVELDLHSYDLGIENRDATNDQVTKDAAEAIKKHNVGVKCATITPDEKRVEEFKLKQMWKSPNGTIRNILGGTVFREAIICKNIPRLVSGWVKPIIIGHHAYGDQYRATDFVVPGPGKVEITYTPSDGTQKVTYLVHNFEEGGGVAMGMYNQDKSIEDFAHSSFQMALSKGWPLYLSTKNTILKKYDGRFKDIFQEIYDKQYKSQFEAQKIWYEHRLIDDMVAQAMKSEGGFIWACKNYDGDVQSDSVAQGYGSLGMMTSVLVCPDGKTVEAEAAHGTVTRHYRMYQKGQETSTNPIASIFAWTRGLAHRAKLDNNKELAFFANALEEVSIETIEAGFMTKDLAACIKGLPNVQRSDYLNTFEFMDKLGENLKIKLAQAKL
GASC1 inh: inhibitors of GASC-1 (KDM4C) histone demethylase, primary screen, biochemical, single concentration HTS | GST-KDM4C 2-372, H3K9me3 peptide, LANCE TR-FRET | inhibition, % at 12.5 µM | 96,000 tested, 0.15% active;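 active means mean replicate inhibition above about 25%, with at least 55% of replicates also reaching it, limit read from the data, passing the limit was not always enough; inconclusive means only one of those two conditions met; inactive means neither condition met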
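System: N-terminal GST-fused human GASC-1 (KDM4C) fragment, residues 2-372; amount: enzyme final amount 10 nM; incubation: reaction 30 min RT, detection step 1 h RT; medium: HEPES buffer, pH 7.5, plus ascorbate; technique: LANCE TR-FRET, Eu antibody, ULight-streptavidin, EDTA, ex 340 nm, em 618/671 nm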
T cruzi growth-2: T. cruzi intracellular proliferation inhibitors, confirmation, cell-based, NIH3T3 host, beta-gal parasite, luminescence, cherry-pick. shares compounds with T cruzi growth-1. T. cruzi beta-gal in NIH3T3, GalScreen luminescence, 90 h. inhibition, % at 8.35 µM. 5,600 tested, 72% active. AID 651739, 2012;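 active means mean replicate inhibition above about 95% and at least 55% of replicates individually reaching it, limit read from the data; inconclusive means only one of the two criteria is met; inactive means neither criterion is met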
T cruzi growth-3: inhibitors of intracellular T. cruzi replication, confirmation, NIH3T3 host cells, beta-gal parasites, cherry-pick, set 2; shares compounds with T cruzi growth-1; AID 651740, 2012; T. cruzi beta-gal in NIH3T3, GalScreen luminescence, 90 h; inhibition, % at 2.09 µM; 5,600 tested, 21% active;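 active means mean inhibition above about 95%, with at least 55% of replicates also reaching it, limit read from the data; inconclusive means meets just one of the two conditions; inactive means meets neither condition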;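 further: plate controls were neutral control median for no effect and positive control median for full effect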
NIH3T3 tox: cytotoxicity in mouse NIH/3T3 fibroblasts, confirmation, cytotoxicity control for T. cruzi proliferation inhibitor project, cell-based, cherry-pick, single point. shares compounds with T cruzi growth-1. NIH/3T3 viability, CellTiter-Glo ATP luminescence, 90 h. cytotoxicity (signal decrease), % at 8.35 µM. 5,600 tested, 14% active;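 active means mean signal decrease across replicates above about 35% based on untreated-well scatter, with enough replicates individually passing, limit read from the data; inconclusive means no rule stated though some were filed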;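 further: 0% = median of neutral control wells and 100% = median of positive control wells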
3T3 cytotox 2: NIH/3T3 fibroblast cytotoxicity, confirmation, cytotoxicity control, cell-based, cherry-pick, single point, set 2. NIH/3T3 viability, CellTiter-Glo ATP luminescence, 90 h. inhibition, % at 24.9 µM. 5,600 tested, 56% active. AID 651744, 2012. shares compounds with T cruzi growth-1;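 active means mean loss of cell viability signal at or above a set limit, and enough replicates individually reaching it; inconclusive means meets only the mean limit or only the replicate share; inactive means meets neither condition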;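 further: 0% = median of neutral control wells and 100% = median of positive control wells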
An asterisk follows results filed as active; ? = inconclusive; . = not tested or not shown. This is a sample that favours compounds with a hit; in the whole collection about 5.8% have one here.

SMILES	Pf Dd2 inh	T cruzi growth-1	IDH1 R132H inh	GASC1 inh	T cruzi growth-2	T cruzi growth-3	NIH3T3 tox	3T3 cytotox 2
C[C@@H]1CCCCO[C@@H](CN(C)S(=O)(=O)c2ccc(F)cc2)[C@H](C)CN([C@@H](C)CO)C(=O)c2cc(NS(=O)(=O)c3ccc(Cl)cc3)ccc2O1	-56	103*	1	0	95*	95	6	34*
O=C(CC1NC(=O)NC1=O)Nc1cccc(C(F)(F)F)c1 (configuration not stated)	.	.	0	.	.	.	.	.
COc1cccc(S(=O)(=O)N(C)C[C@H]2Oc3ncc(C#CC(C)C)cc3C(=O)N([C@@H](C)CO)C[C@@H]2C)c1	-64	114*	-5	0	83	53	-13	3
COc1ccc(-c2ccc3c(c2)[C@@H]2[C@@H](CCN2S(=O)(=O)C2=NC(C)C=N2)[C@@H](CO)N3C)cc1 (some centres not stated)	-18	?	.	3	103*	80	-17	-1
CCn1c(SCC(=O)Nc2ccc(F)c(F)c2)nnc1-c1ccncc1	.	.	-1	.	.	.	.	.
Cc1cc(=O)oc2cc(OC(C)C(=O)Nc3ccccc3[N+](=O)[O-])ccc12 (configuration not stated)	.	.	0	.	.	.	.	.
Cc1ccccc1S(=O)(=O)N(C)C[C@@H]1OCc2ccccc2-c2ccccc2C(=O)N([C@H](C)CO)C[C@@H]1C	-39	?	-5	3	83	16	-9	16
CO[C@@H]1CN(C)C(=O)c2cc(NS(=O)(=O)c3ccccc3)ccc2OC[C@H](C)N(Cc2nccs2)C[C@@H]1C	-22	111*	0	-1	74	2	18	45*
CS(=O)(=O)CCC(C(=O)N1CCCCC1)N1C(=O)c2cc(Cl)c(Cl)cc2C1=O (configuration not stated)	.	.	0	.	.	.	.	.
CCCNC(=O)[C@@H]1[C@@H](CO)[C@@H]2Cn3c(ccc(C4=CCCC4)c3=O)[C@H]1N2C(C)=O	13	106*	.	2	108*	16	3	-6
OC[C@H]1[C@H](c2ccc(C#Cc3cccnc3)cc2)[C@@H]2CN(Cc3ccccc3F)CCCCN12	-71	112*	.	0	111*	52	28	103*
C[C@H](CO)N1C[C@H](C)[C@@H](CN(C)Cc2ccccn2)Oc2cc(C#CCN(C)C)ccc2S1(=O)=O	-28	?	-1	1	.	.	.	.
C[C@H]1CN([C@@H](C)CO)C(=O)c2cccc(NC(=O)c3nc4ccccc4s3)c2O[C@@H]1CN(C)Cc1ccc(C(=O)Nc2ccccc2N)cc1	-89*	106*	0	0	107*	92	11	?
O=C(c1ccccc1)N1CC[C@H]2[C@H](CO)Nc3ccc(-c4ccccc4F)cc3[C@H]21	-17	108*	.	0	98*	89	14	23
O=C(c1ccc2c(c1)OCO2)N1CCCCN2[C@@H](CO)[C@@H](c3ccc(-c4ccccc4)cc3)[C@@H]2C1	-11	104*	.	0	100*	67	?	102*
